Mot1-301 SUMO – SUMOylation pathway inhibition by Mot1-301 growth rescue. S. cerevisiae Mot1-301 growth rescue, ATP luminescence, 38.5C; percent above DMSO median, 100 means doubled. growth rescue, % at 18.8 µM. 1% of 320,000 active;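 active = every valid replicate shows activation above 250% relative to neutral control wells; inactive = the rest, any valid replicate at or below 250%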;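 also: OY570 slx delta 5 strain wells were the positive control but not used for scaling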
KCNQ1 act – human KCNQ1 channel potentiation or activation; P51787; CHO-K1 KCNQ1, thallium flux FluxOR fluorescence; hits give high values; B-score at 10 µM; 0.35% of 310,000 active;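 active = fluorescence ratio B-score, a plate-corrected score, at least three library SD, with initial intensity B-score within 5 SD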
Target sequence (P51787 whole entry, looked up): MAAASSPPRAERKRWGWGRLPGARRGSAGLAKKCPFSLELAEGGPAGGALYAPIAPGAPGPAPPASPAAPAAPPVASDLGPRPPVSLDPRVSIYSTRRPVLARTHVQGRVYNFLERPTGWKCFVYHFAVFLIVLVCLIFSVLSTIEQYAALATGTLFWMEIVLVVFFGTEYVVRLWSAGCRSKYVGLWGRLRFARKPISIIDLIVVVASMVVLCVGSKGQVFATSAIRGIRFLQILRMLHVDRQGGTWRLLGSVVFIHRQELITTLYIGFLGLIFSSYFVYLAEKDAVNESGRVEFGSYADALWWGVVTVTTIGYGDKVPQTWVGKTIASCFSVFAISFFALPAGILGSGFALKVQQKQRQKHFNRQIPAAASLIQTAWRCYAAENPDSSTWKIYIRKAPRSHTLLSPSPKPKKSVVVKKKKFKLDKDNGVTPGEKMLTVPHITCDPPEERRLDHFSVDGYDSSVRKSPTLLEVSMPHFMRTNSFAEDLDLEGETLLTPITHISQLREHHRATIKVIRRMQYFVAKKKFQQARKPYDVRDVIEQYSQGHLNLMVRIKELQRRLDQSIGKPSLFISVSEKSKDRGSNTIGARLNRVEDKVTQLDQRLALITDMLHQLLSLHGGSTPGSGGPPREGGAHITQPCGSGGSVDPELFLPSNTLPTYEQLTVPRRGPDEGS
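System: CHO-K1 cells stably expressing KCNQ1 / Medium: assay buffer for compound exposure, DMSO matched across wells / Reagent: thallium- and potassium-containing depolarizing buffer / Compound: one concentration, matched DMSO / Incubation: 20 min compound pretreatment at room temperature / Measured by: kinetic FluxOR fluorescence, 10 s baseline plus 110 s post-stimulus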
AI-2 QS mod – modulates the Vibrio harveyi AI-2 quorum sensing system; Vibrio harveyi JMH597 AI-2 luminescence/OD600 ratio, 9 h; hits give low values; strain lacks LuxN and CqsS sensors; 0 = neutral-control median; activity change, % at 7.5 µM; 0.4% of 300,000 active; AID 2094; in the data active = activity change below about -75%, passing the limit was not always enough; inconclusive = no clear call, values can overlap the other calls;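 also: luminescence divided by OD600 gain over 9 h not by final OD600 alone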
KCNQ1 inh – inhibitors of human KCNQ1 potassium channel; P51787; CHO-K1 KCNQ1, FluxOR thallium flux fluorescence; hits give high values; B-score at 10 µM; 1.3% of 310,000 active; AID 2642;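 active = compounds whose thallium flux B-score, printed positive for inhibition, exceeds three library SD while starting fluorescence stays within three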;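 also: channel opened by potassium depolarization with thallium stimulus after 20 min compound exposure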
hERG protect – hERG (human) protection from proarrhythmic block; Q12809; CHO-hERG, FluxOR thallium flux, dofetilide IC70 present; activation (rescue from dofetilide block), less the hit threshold, % at 10 µM; 0.51% of 310,000 active;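 active = activation above the mean of controls blocked by dofetilide plus 5 SD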;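 also: thallium influx through hERG after potassium depolarization seen as dye fluorescence rise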
Cl transport mod – KCC2 (human) Cl- transport modulation; Q9H2X9; KCC2 cells, thallium flux FluoZin-2 fluorescence; B-score of Tl+ flux slope (higher = more flux/activation; lower = inhibition) at 10 µM; 2.2% of 190,000 active; AID 1456;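 active = thallium flux slope and its plate-corrected score both differing from the plate sample mean at a set confidence after two filtering rounds, in either direction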;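 also: slope of fluorescence scaled to starting intensity during 10 to 20 s after thallium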
KCC2 secondary – confirmation of human KCC2 transport modulators; shares compounds with Cl transport mod; normalised thallium flux (F/F0 slope) at 10 µM; HEK293-KCC2, thallium flux, FluoZin2 fluorescence; hits give high values; 15% of 3,700 active; AID 1713;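 active = thallium flux slope above the same plate's solvent-only control mean plus 3 SD; inconclusive = the two replicate wells disagree; inactive = no significant difference from solvent-only control wells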
KCC2 bumet counter – bumetanide-insensitive thallium flux in KCC2 cells with ouabain, counter-screen. shares compounds with Cl transport mod. 49% of 3,700 active. normalized thallium flux at 10 µM. HEK293-KCC2 + bumetanide/ouabain, thallium flux FluoZin2; hits give high values. AID 1714;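 active = thallium entry rate above the same plate's blocked-transporter control wells by more than 3 SD; inconclusive = the two repeat wells disagree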;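 also: raw slope of fluorescence over initial fluorescence between 10 and 20 s after thallium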
KCC2 sec2 – KCC2 (human) modulation, second secondary assay. shares compounds with Cl transport mod. HEK293-KCC2, thallium flux FluoZin2 fluorescence; actives lie on both sides; F/F0 rise rate, 10–20 s post-thallium. normalized thallium flux at 10 µM. 23% of 3,700 active. AID 1715;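 active = thallium flux slope more than 3 SD above or below the plate's solvent-only control mean, mostly below; inconclusive = the two repeat wells disagreed; inactive = no significant shift from solvent-only controls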;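 also: raw slope with 0.1% DMSO as baseline and bumetanide as block control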
HEK counter1 – counter-screen for KCC2 modulators: effect in parental HEK293 cells; shares compounds with Cl transport mod; thallium flux FluoZin2, ouabain; baseline-ratio fluorescence slope, 10–20 s after thallium; 46% of 3,700 active; thallium flux rate (normalised fluorescence) at 10 µM;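 active = thallium flux rate significantly above the same plate's solvent-only control wells, beyond their mean plus 3 SD; inconclusive = the two replicate wells gave conflicting results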
KCC2 ouabain – confirmation of human KCC2 modulators with ouabain; 48% of 3,700 active; shares compounds with Cl transport mod; HEK293-KCC2, thallium flux FluoZin2 fluorescence; bidirectional: low = inhibitor, high = activator; raw Tl+ flux slope (below DMSO = inhibition, above = activation) at 10 µM;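 active = thallium flux slope beyond 3 SD from same-plate DMSO control mean in most replicates, usually higher, sometimes lower; inconclusive = repeat tests gave conflicting results; inactive = no significant difference from controls in most replicates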;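 also: slope of initial-normalized fluorescence between seconds 10 and 20 after thallium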
HEK293 Tl flux2 – counter-screen for KCC2 modulators: effect in parental HEK293 cells | shares compounds with Cl transport mod | 33% of 3,700 active | thallium flux FluoZin-2 fluorescence slope | thallium flux slope at 10 µM;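 active = thallium flux slope above the same plate's solvent-control mean plus 3 SD in both duplicate wells; inconclusive = duplicate wells that disagreed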;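 also: run without ouabain in cells lacking the KCC2 cotransporter; slope of fluorescence scaled to its starting value between 10 and 20 s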
* hit, by the source's call; i = inactive; ? = inconclusive; . = not tested or not shown. A selection: hits, their analogues and other compounds. The true share with any hit is near 4.2%.

SMILES	Mot1-301 SUMO	KCNQ1 act	AI-2 QS mod	KCNQ1 inh	hERG protect	Cl transport mod	KCC2 secondary	KCC2 bumet counter	KCC2 sec2	HEK counter1	KCC2 ouabain	HEK293 Tl flux2
O=C(NC(c1ccccc1)c1ccccc1)c1cccc(S(=O)(=O)NCc2ccccc2)c1	-7	i	6	i	-16	0.046	.	.	.	.	.	.
CCC(=Nc1ccc(Cc2ccncc2)cc1)c1c(O)n(C)c(=O)n(C)c1=O	.	.	.	.	.	-3.2*	0.0078	?	0.024*	0.0079	?	0.012
O=C(NC(=S)N1CCCCCC1)c1ccccc1Cl	18	i	9	i	3	23*	0.025*	0.054*	0.038	0.024*	0.048*	0.014*
CC(=O)N/N=C/c1ccc(OCCOc2ccc(Br)cc2)cc1	5	i	22	i	-6	0.16	.	.	.	.	.	.
CN(CCCS(=O)(=O)[O-])c1ccc(/C=C/c2ccc3ccccc3[n+]2C)cc1	2	i	9	i	-2	.	.	.	.	.	.	.
O=c1[nH]c(CSc2ncnc3sc(-c4ccccc4)cc23)nc2ccccc12	113	i	5	i	-5	27*	0.0069	0.024*	0.031	0.021*	0.032*	0.014*
CC(NC(=O)COC(=O)C1CCN(c2ccc(C(F)(F)F)cn2)CC1)c1ccc(F)cc1 (configuration not stated)	1	.	.	.	.	.	.	.	.	.	.	.
CCC1Sc2ccc(S(=O)(=O)Nc3ccc(OC)cc3)cc2NC1=O (configuration not stated)	3	i	4	i	-6	.	.	.	.	.	.	.
CC1CCCN(CCCN2C(=O)C3C(C(=O)Nc4cccc(Cl)c4)C4C=CC3(O4)C2C(=O)NC2CCCCC2)C1 (configuration not stated)	-8	i	18	i	-11	.	.	.	.	.	.	.
Cc1nn(CC(=O)Nc2nnc(CC(=O)N3CCCC3)s2)c(=O)c2ccccc12	-9	i	5	i	-6	.	.	.	.	.	.	.
CN(CC(=O)N1CCN(Cc2ccccc2)CC1)S(=O)(=O)c1cccc2nsnc12	0	i	21	i	1	-3.2*	0.0065	0.0044	0.02*	0.0069	0.013*	0.01
CC(=O)Nc1ccc(NC(=O)C(C)OC(=O)c2ccccc2NS(=O)(=O)c2cccs2)cc1 (configuration not stated)	180	i	31	i	-11	-2.9	.	.	.	.	.	.
CC(=O)c1c(C)[nH]c(-c2ccccc2)nc1=S	-5	i	-9	i	-3	14*	0.017*	0.022*	0.031	0.013*	0.025	?
CC1=NN(C(N)=S)C(=O)C1N=Nc1ccc(Br)cc1 (configuration not stated)	104	i	24	i	0	.	.	.	.	.	.	.
Nc1ccc(Br)c2c1C(=O)c1ccccc1C2=O	-8	i	17	i	-21	-3.8*	?	?	0.032	?	0.018	0.011
C(=N\Nc1nc2ccccc2s1)/c1ccccn1	16	i	3	i	-8	6.9*	0.0086	?	0.032	?	0.02	0.012
O=C(Cn1nc(-c2ccccc2F)ccc1=O)NCc1ccc2c(c1)OCO2	6	i	17	i	-8	-3.9*	?	0.0051	?	0.0077	0.014	0.01
COc1cccc(NC(=O)COC(=O)COc2ccccc2[N+](=O)[O-])c1	.	i	26	i	-9	0.15	.	.	.	.	.	.
CCOC(=O)NNc1ccc2nonc2c1[N+](=O)[O-]	13	i	-92*	i	0	13*	0.007	0.013*	0.033	0.013*	0.024*	0.013*
COC(=O)c1cccc(N(CC(=O)NC2CCCCC2)C(=O)CNC(=O)c2cccs2)c1	-6	i	8	i	-3	.	.	.	.	.	.	.
CCOC(=O)C1=C(NC(=S)NC(=O)c2ccccc2)c2ccccc2CC1C(C)C (configuration not stated)	24	i	1	i	-9	.	.	.	.	.	.	.
CC(C)Sc1nc2ccccc2n1CC(=O)NCc1ccc2c(c1)OCO2	0	i	22	i	-14	-1.5	.	.	.	.	.	.
O=C(CSc1nc(=O)n(CCCN2CCOCC2)c2c1CCCC2)Nc1cccc(Cl)c1	-9	i	16	i	-20	.	.	.	.	.	.	.
S=c1[nH]nc(Nc2cccc3ccccc23)s1	-29	i	17	i	-18	30*	0.0078*	0.023*	0.017*	0.0088*	0.016*	0.0099
O=C(NCc1cccnc1)c1ccc(COc2ccc(Cl)cc2Cl)o1	-2	i	24	i	-4	-4.4*	0.0098	0.0072	0.029*	0.0036	0.015*	0.011
SMILES	Mot1-301 SUMO	KCNQ1 act	AI-2 QS mod	KCNQ1 inh	hERG protect	Cl transport mod	KCC2 secondary	KCC2 bumet counter	KCC2 sec2	HEK counter1	KCC2 ouabain	HEK293 Tl flux2
CC1(C)Cc2c(C#N)c(NCCc3ccccc3)nc(-c3ccco3)c2CO1	-6	i	57	i	-8	-0.43	0.0052	0.0043	0.029	0.0072	0.018	0.01
O=C(CSc1nc2c(c(=O)n1-c1ccccc1)SCC2)N1CCN(c2ccccc2)CC1	-24	i	14	i	-4	-7.6*	0.0067	0.0061	0.032	0.0069	0.012*	?
COc1cc(NC(=O)CSc2nccc(=O)[nH]2)c(C)cc1[N+](=O)[O-]	7	i	10	i	1	-3.4*	0.0067	0.0046	0.03	0.007	0.018	0.0098
N#C/C(=N\Nc1ccc(Cl)c(Cl)c1)C(=O)C1CC1	114	i	19	i	-9	-6*	0.0064	0.0042	0.023*	0.004*	0.012*	0.0074*
COc1ccc(Cn2c(O)c(/C=N/NC(=O)c3cccnc3)c3ccccc3c2=O)cc1	.	i	-36	i	-23	-2.3	.	.	.	.	.	.
O=S(=O)(c1ccc(S(=O)(=O)N2CCC(O)CC2)cc1)N1CCCC1	2	i	31	i	-6	.	.	.	.	.	.	.

Source: PubChem BioAssay
